In assay [1] the test system is T47D. The experiment in a line: Inhibition of PR-A mRNA gene expression in human T47D cells at 100 nM by syber green assay. The assay is classed as functional. In a few lines:
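T47D cells plated at 80,000/well without antibiotics two days before Oligofectamine transfection with agRNA duplex (25 or 100 nM final); medium changed at 24 h, harvest day 5 unless stated otherwise. TRIzol total RNA; PR mRNA by real-time PCR with SYBR Green: 50 °C 2 min, 95 °C 10 min, 40 cycles 95 °C 15 s/60 °C 1 min.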

The subject of assay [2] is T47D. As to the kind of experiment: Inhibition of PR-B mRNA gene expression in human T47D cells at 100 nM by syber green assay. The format is functional. In a few lines: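 T47D cells in RPMI-1640 with 10% FBS, NEAA, insulin, 37 °C, 5% CO2. Plated two days before transfection without antibiotics. Oligofectamine-mediated duplex RNA transfection at 100 nM final, medium changed at 24 h, harvest five days post-transfection. Total RNA extracted with TRIzol. hPR mRNA quantified by SYBR Green qPCR: 50 °C 2 min, 95 °C 10 min, then 40 cycles of 95 °C 15 s / 60 °C 1 min.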

Structures are written as SMILES.

For `Cc1cn([C@H]2C[C@H](OP(=O)(O)OC[C@H]3O[C@@H](n4cc(C)c(=O)[nH]c4=O)C[C@@H]3O)[C@@H](COP(=O)(O)O[C@H]3[C@@H](O)[C@H](n4ccc(N)nc4=O)O[C@@H]3COP(=O)(O)O[C@H]3[C@@H](O)[C@H](n4cnc5c(=O)[nH]c(N)nc54)O[C@@H]3COP(=O)(O)O[C@H]3[C@@H](O)[C@H](n4cnc5c(N)ncnc54)O[C@@H]3COP(=O)(O)O[C@H]3[C@@H](O)[C@H](n4ccc(N)nc4=O)O[C@@H]3COP(=O)(O)O[C@H]3[C@@H](O)[C@H](n4cnc5c(N)ncnc54)O[C@@H]3COP(=O)(O)O[C@H]3[C@@H](O)[C@H](n4cnc5c(=O)[nH]c(N)nc54)O[C@@H]3COP(=O)(O)O[C@H]3[C@@H](O)[C@H](n4ccc(N)nc4=O)O[C@@H]3COP(=O)(O)O[C@H]3[C@@H](O)[C@H](n4ccc(=O)[nH]c4=O)O[C@@H]3COP(=O)(O)O[C@H]3[C@@H](O)[C@H](n4cnc5c(=O)[nH]c(N)nc54)O[C@@H]3COP(=O)(O)O[C@H]3[C@@H](O)[C@H](n4cnc5c(N)ncnc54)O[C@@H]3COP(=O)(O)O[C@H]3[C@@H](O)[C@H](n4ccc(N)nc4=O)O[C@@H]3COP(=O)(O)O[C@H]3[C@@H](O)[C@H](n4ccc(N)nc4=O)O[C@@H]3COP(=O)(O)O[C@H]3[C@@H](O)[C@H](n4cnc5c(=O)[nH]c(N)nc54)O[C@@H]3COP(=O)(O)O[C@H]3[C@@H](O)[C@H](n4ccc(N)nc4=O)O[C@@H]3COP(=O)(O)O[C@H]3[C@@H](O)[C@H](n4ccc(=O)[nH]c4=O)O[C@@H]3COP(=O)(O)O[C@H]3[C@@H](O)[C@H](n4ccc(N)nc4=O)O[C@@H]3COP(=O)(O)O[C@H]3[C@@H](O)[C@H](n4ccc(=O)[nH]c4=O)O[C@@H]3COP(=O)(O)O[C@H]3[C@@H](O)[C@H](n4cnc5c(=O)[nH]c(N)nc54)O[C@@H]3COP(=O)(O)O[C@H]3[C@@H](O)[C@H](n4ccc(=O)[nH]c4=O)O[C@@H]3CO)O2)c(=O)[nH]c1=O`, the inhibition at 0.1 µM in the assay on T47D [1] and in the assay on T47D [2] was < 20% each time.
In the case of `Cc1cn([C@H]2C[C@H](OP(=O)(O)OC[C@H]3O[C@@H](n4cc(C)c(=O)[nH]c4=O)C[C@@H]3O)[C@@H](COP(=O)(O)O[C@H]3[C@@H](O)[C@H](n4ccc(N)nc4=O)O[C@@H]3COP(=O)(O)O[C@H]3[C@@H](O)[C@H](n4cnc5c(=O)[nH]c(N)nc54)O[C@@H]3COP(=O)(O)O[C@H]3[C@@H](O)[C@H](n4cnc5c(N)ncnc54)O[C@@H]3COP(=O)(O)O[C@H]3[C@@H](O)[C@H](n4cnc5c(=O)[nH]c(N)nc54)O[C@@H]3COP(=O)(O)O[C@H]3[C@@H](O)[C@H](n4cnc5c(N)ncnc54)O[C@@H]3COP(=O)(O)O[C@H]3[C@@H](O)[C@H](n4ccc(N)nc4=O)O[C@@H]3COP(=O)(O)O[C@H]3[C@@H](O)[C@H](n4ccc(N)nc4=O)O[C@@H]3COP(=O)(O)O[C@H]3[C@@H](O)[C@H](n4ccc(=O)[nH]c4=O)O[C@@H]3COP(=O)(O)O[C@H]3[C@@H](O)[C@H](n4cnc5c(=O)[nH]c(N)nc54)O[C@@H]3COP(=O)(O)O[C@H]3[C@@H](O)[C@H](n4cnc5c(N)ncnc54)O[C@@H]3COPO[C@H]3[C@@H](O)[C@H](n4ccc(N)nc4=O)O[C@@H]3COP(=O)(O)O[C@H]3[C@@H](O)[C@H](n4cnc5c(=O)[nH]c(N)nc54)O[C@@H]3COP(=O)(O)O[C@H]3[C@@H](O)[C@H](n4cnc5c(=O)[nH]c(N)nc54)O[C@@H]3COP(=O)(O)O[C@H]3[C@@H](O)[C@H](n4cnc5c(=O)[nH]c(N)nc54)O[C@@H]3COP(=O)(O)O[C@H]3[C@@H](O)[C@H](n4ccc(=O)[nH]c4=O)O[C@@H]3COP(=O)(O)O[C@H]3[C@@H](O)[C@H](n4ccc(N)nc4=O)O[C@@H]3COP(=O)(O)O[C@H]3[C@@H](O)[C@H](n4ccc(=O)[nH]c4=O)O[C@@H]3COP(=O)(O)O[C@H]3[C@@H](O)[C@H](n4ccc(N)nc4=O)O[C@@H]3COP(=O)(O)O[C@H]3[C@@H](O)[C@H](n4ccc(=O)[nH]c4=O)O[C@@H]3CO)O2)c(=O)[nH]c1=O` (stereo partly drawn), the inhibition at 0.1 µM with T47D [1] and in the assay on T47D [2] was < 20% in each case.
As to `Cc1cn([C@H]2C[C@H](OP(=O)(O)OC[C@H]3O[C@@H](n4cnc5c(=O)[nH]c(N)nc54)C[C@@H]3OP(=O)(O)OC[C@H]3O[C@@H](n4cc(C)c(=O)[nH]c4=O)C[C@@H]3OP(=O)(O)OC[C@H]3O[C@@H](n4ccc(N)nc4=O)C[C@@H]3OP(=O)(O)OC[C@H]3O[C@@H](n4cc(C)c(=O)[nH]c4=O)C[C@@H]3OP(=O)(O)OC[C@H]3O[C@@H](n4cnc5c(=O)[nH]c(N)nc54)C[C@@H]3OP(=O)(O)OC[C@H]3O[C@@H](n4cnc5c(=O)[nH]c(N)nc54)C[C@@H]3OP(=O)(O)OC[C@H]3O[C@@H](n4ccc(N)nc4=O)C[C@@H]3OP(=O)(O)OC[C@H]3O[C@@H](n4ccc(N)nc4=O)C[C@@H]3OP(=O)(O)OC[C@H]3O[C@@H](n4cnc5c(N)ncnc54)C[C@@H]3OP(=O)(O)OC[C@H]3O[C@@H](n4cnc5c(=O)[nH]c(N)nc54)C[C@@H]3OP(=O)(O)OC[C@H]3O[C@@H](n4cc(C)c(=O)[nH]c4=O)C[C@@H]3OP(=O)(O)OC[C@H]3O[C@@H](n4ccc(N)nc4=O)C[C@@H]3OP(=O)(O)OC[C@H]3O[C@@H](n4ccc(N)nc4=O)C[C@@H]3OP(=O)(O)OC[C@H]3O[C@@H](n4cnc5c(N)ncnc54)C[C@@H]3OP(=O)(O)OC[C@H]3O[C@@H](n4ccc(N)nc4=O)C[C@@H]3OP(=O)(O)OC[C@H]3O[C@@H](n4cnc5c(N)ncnc54)C[C@@H]3OP(=O)(O)OC[C@H]3O[C@@H](n4cnc5c(=O)[nH]c(N)nc54)C[C@@H]3OP(=O)(O)OC[C@H]3O[C@@H](n4ccc(N)nc4=O)C[C@@H]3O)[C@@H](CO)O2)c(=O)[nH]c1=O`, the inhibition at 0.1 µM with T47D [1] and in the assay with T47D [2] was < 20% throughout.
Consider `Cc1cn([C@H]2C[C@H](OP(=O)(O)OC[C@H]3O[C@@H](n4cnc5c(=O)[nH]c(N)nc54)C[C@@H]3OP(=O)(O)OC[C@H]3O[C@@H](n4cc(C)c(=O)[nH]c4=O)C[C@@H]3OP(=O)(O)OC[C@H]3O[C@@H](n4ccc(N)nc4=O)C[C@@H]3OP(=O)(O)OC[C@H]3O[C@@H](n4cc(C)c(=O)[nH]c4=O)C[C@@H]3OP(=O)(O)OC[C@H]3O[C@@H](n4cnc5c(=O)[nH]c(N)nc54)C[C@@H]3OP(=O)(O)OC[C@H]3O[C@@H](n4cnc5c(=O)[nH]c(N)nc54)C[C@@H]3OP(=O)(O)OC[C@H]3O[C@@H](n4ccc(N)nc4=O)C[C@@H]3OP(=O)(O)OC[C@H]3O[C@@H](n4ccc(N)nc4=O)C[C@@H]3OP(=O)(O)OC[C@H]3O[C@@H](n4cnc5c(N)ncnc54)C[C@@H]3OP(=O)(O)OC[C@H]3O[C@@H](n4cnc5c(=O)[nH]c(N)nc54)C[C@@H]3OP(=O)(O)OC[C@H]3O[C@@H](n4cc(C)c(=O)[nH]c4=O)C[C@@H]3OP(=O)(O)OC[C@H]3O[C@@H](n4ccc(N)nc4=O)C[C@@H]3OP(=O)(O)OC[C@H]3O[C@@H](n4ccc(N)nc4=O)C[C@@H]3OP(=O)(O)OC[C@H]3O[C@@H](n4cnc5c(N)ncnc54)C[C@@H]3OP(=O)(O)OC[C@H]3O[C@@H](n4ccc(N)nc4=O)C[C@@H]3OP(=O)(O)OC[C@H]3O[C@@H](n4cnc5c(N)ncnc54)C[C@@H]3OP(=O)(O)OC[C@H]3O[C@@H](n4cnc5c(=O)[nH]c(N)nc54)C[C@@H]3OP(=O)(O)OC[C@H]3O[C@@H](n4ccc(N)nc4=O)C[C@@H]3OP(=O)(O)OC[C@H]3O[C@@H](n4cc(C)c(=O)[nH]c4=O)C[C@@H]3OP(=O)(O)OC[C@H]3O[C@@H](n4cc(C)c(=O)[nH]c4=O)C[C@@H]3O)[C@@H](CO)O2)c(=O)[nH]c1=O`, for which the inhibition at 0.1 µM with T47D [1] and in the assay on T47D [2] was < 20% each time.
